Measured values: PubChem BioAssay
Calls of active or inactive are those of the source.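 How the source made its calls, unless noted: active means inhibition at or above 50% relative to wild type and mutant plate controls; inactive means inhibition below 50%.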

Tests used:
[1] = inhibitors of TNFa-induced NFkB p65 translocation, primary screen, imaging, HUVEC, MLSMR starter and 10KST1 sets (AID 438;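 active means inhibition above 20% together with a positive visual image hit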;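 further: compound added about 3h40 before a 20 min TNFalpha stimulation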;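 on inhibition: signal is the nuclear over cytoplasmic p65 intensity ratio per well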); conditions: HUVEC TNFa-induced p65 nuclear translocation; cell count: measured here: nuclei count (cytotoxicity indicator), at 2.08 µM; inhibition: at 2 µM, stronger effect = higher value, 0% TNFa-plus-vehicle, 100% no-TNFa wells
[2] = inhibitors of E-selectin induction by TNFa, primary screen, imaging, HUVEC, immunofluorescence, MLSMR starter and 10KST1 sets (AID 487;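 active means visually confirmed hit in the image check and inhibition above 20%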;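 on inhibition: signal is fraction of cell area covered by stained E-selectin grains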;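 on nuclei count: 100% = median nuclei count of all wells on the same plate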); conditions: HUVEC TNFalpha-induced E-selectin immunofluorescence imaging, at 2 µM; inhibition: stronger effect = higher value; nuclei count: measured here: cell number, toxicity
[3] = DUSP6 inhibitors restoring Erk phosphorylation by chemical complementation, primary imaging in DUSP6-transfected HeLa (AID 609;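 active means compounds giving at least 50% inhibition in the cell-based MKP-3 phosphatase rescue imaging test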;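 on inhibition: phospho-Erk level distribution per well compared with pooled transfected vehicle control wells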); conditions: HeLa MKP-3 transfected, phospho-Erk imaging KS statistic, at 10 µM, cells stimulated with TPA for 15 min
[4] = target: Dual specificity protein phosphatase 6 (Homo sapiens) (UniProt Q16828); assay: as above; conditions: HeLa MKP-3 transfected, phospho-Erk imaging KS statistic; at 10 µM; stronger effect = higher value; cells stimulated with TPA for 15 min
Sequence of Dual specificity protein phosphatase 6 (Homo sapiens) (Q16828 whole entry, looked up): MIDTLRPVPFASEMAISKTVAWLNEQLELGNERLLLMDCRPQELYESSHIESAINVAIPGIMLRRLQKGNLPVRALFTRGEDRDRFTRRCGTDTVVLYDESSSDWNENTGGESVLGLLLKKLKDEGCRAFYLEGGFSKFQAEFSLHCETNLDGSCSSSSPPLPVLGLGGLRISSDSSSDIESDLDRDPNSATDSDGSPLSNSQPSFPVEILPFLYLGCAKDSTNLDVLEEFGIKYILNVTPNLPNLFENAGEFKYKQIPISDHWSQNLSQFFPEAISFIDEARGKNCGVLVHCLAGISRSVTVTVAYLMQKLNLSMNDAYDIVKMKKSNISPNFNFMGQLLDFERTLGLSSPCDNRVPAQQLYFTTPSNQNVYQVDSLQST

[5] = target: Voltage-gated potassium channel subunit beta-2 (Rattus norvegicus) (UniProt P62483); assay: KvBeta enzyme negative modulators, primary screen, biochemical, NADPH fluorescence (AID 622;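 active means fluorescence slope higher than the sample average by over 3 SD, cut at about -0.22 in these data, passing the limit was not always enough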;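 further: slope of raw intensity against log time taken from 70 to 1610 s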); conditions: recombinant KvBeta, 4-cyanobenzaldehyde reduction, at 10 µM, stronger effect = higher value
Sequence of Voltage-gated potassium channel subunit beta-2 (Rattus norvegicus) (P62483 whole entry, looked up): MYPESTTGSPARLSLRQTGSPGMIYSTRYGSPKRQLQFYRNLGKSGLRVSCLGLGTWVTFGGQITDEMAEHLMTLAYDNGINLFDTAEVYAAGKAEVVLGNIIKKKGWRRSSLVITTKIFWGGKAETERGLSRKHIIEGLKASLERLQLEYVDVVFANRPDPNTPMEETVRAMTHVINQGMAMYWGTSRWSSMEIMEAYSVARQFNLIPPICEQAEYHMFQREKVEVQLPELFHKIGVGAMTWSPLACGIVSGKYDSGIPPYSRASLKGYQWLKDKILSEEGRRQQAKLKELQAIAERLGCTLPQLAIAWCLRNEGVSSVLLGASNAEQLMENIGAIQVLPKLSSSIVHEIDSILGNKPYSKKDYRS

[6] = target: Voltage-gated potassium channel subunit beta-2 (Rattus norvegicus) (UniProt P62483); assay: KvBeta positive modulators, primary screen, biochemical, NADPH fluorescence (AID 623;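 active means NADPH fluorescence slope more negative than the mean of all samples by about 3 SD, 99.7% confidence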;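 further: fluorescence intensity change per second fitted from 20 to 320 s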); conditions: Recombinant KvBeta, NADPH fluorescence decrease slope, 10 min; at 10 µM; stronger effect = lower value
[7] = target: Alpha-2C adrenergic receptor (Homo sapiens) (UniProt P18825); assay: modulators of alpha2C/GIRK thallium flux, primary screen, cell-based, HEK293 alpha2C/GIRK1/2 (AID 624;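 active means fluorescence slope after compound addition differing from the mean of all screened samples at 99.7% confidence, in either direction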;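 further: slope of fluorescence ratio to pre-addition baseline per second over 15 to 24 s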); conditions: thallium flux BTC fluorescence, at 10 µM, actives lie on both sides
Sequence of Alpha-2C adrenergic receptor (Homo sapiens) (P18825 whole entry, looked up): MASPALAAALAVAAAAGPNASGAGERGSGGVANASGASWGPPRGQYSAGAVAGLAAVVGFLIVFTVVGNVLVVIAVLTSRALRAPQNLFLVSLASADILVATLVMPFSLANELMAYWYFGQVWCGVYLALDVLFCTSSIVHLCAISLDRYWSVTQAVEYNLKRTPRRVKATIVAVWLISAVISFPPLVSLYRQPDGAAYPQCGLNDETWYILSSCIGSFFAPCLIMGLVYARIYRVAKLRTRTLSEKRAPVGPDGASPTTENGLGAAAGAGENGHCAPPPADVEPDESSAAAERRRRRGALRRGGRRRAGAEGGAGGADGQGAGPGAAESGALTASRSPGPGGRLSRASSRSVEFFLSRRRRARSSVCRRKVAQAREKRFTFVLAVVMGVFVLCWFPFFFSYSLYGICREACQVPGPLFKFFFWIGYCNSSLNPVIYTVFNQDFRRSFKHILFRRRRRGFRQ

[8] = inhibitors of larval lipid processing in zebrafish, primary screen, whole organism, PED6 fluorescence, gall bladder and intestine (AID 686;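 active means a full or partial loss of lipid-probe fluorescence in the fish gall bladder, intestine or both, judged by eye; inactive means no fluorescence loss, or compound toxic to the fish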;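 further: larvae 5 to 7 days old with five fish per well; signal comes from phospholipase A2 cleavage of quenched PED6 carried via bile; overnight exposure to compound and PED6 before scoring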); conditions: Zebrafish larvae PED6 lipid processing, fluorescence scoring; screened at 20 µM (by protocol)
How it was run: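 Doses: 20 µM single dose. Test system: live zebrafish larvae aged 5-7 days, whole organism. Quantity: five larvae per well. Measured by: By-eye fluorescence microscopy. Reagent: ingested quenched lipid PED6 at 100 nM. Read-out: visual per-well fluorescence inhibition score. Times: overnight exposure of larvae to compound plus PED6.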

[9] = inhibitors of Chlamydomonas gravitaxis, primary screen, whole organism, Chlamydomonas reinhardtii, WT vs cilia-less mutant, absorbance, 96-well (AID 463189); conditions: OD600 absorbance, 2 days, at 10 µM, stronger effect = higher value;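 further: 0% = wild type cc124 cells in DMSO and 100% = ciliumless bld1 mutant cells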
[10] = measured here: cell density z-score
[11] = measured here: nuclear c-Myc green intensity z-score
[12] = measured here: nuclear pErk red intensity z-score, stronger effect = higher value

Structure (SMILES)	cell count [1]	inhibition [1]	inhibition [2]	nuclei count [2]	z-score [3, 10]	z-score [3, 11]	z-score [3, 12]	inhibition [4]	fluorescence slope [5]	NADPH fluorescence slope [6]	slope [7]	outcome [8]	inhibition [9]
Fc1cnc(N2CCOCC2)nc1NCc1ccccc1	649	-2.3% (inactive)	32.4% (inactive)	156%	-0.315	0.582	0.114	6.51% (inactive)	-0.388 (inactive)	-5.9e-05 (inactive)	0.00592 (inactive)	inactive	0.319% (inactive)
COc1ccc(Cn2c(O)cc(=O)[nH]c2=O)cc1	518	-0.7% (inactive)	-49.2% (inactive)	94%	-1.59	1.15	-0.805	11.9% (inactive)	-0.386 (inactive)	4.3e-06 (inactive)	0.00581 (inactive)	inactive	-11.1% (inactive)
O=c1[nH]c(CN2CCCCC2)nc2c1C1(CCCCC1)Cc1ccccc1-2	374	-4.7% (inactive)	-4.9% (inactive)	104%	0.315	0.221	-1.87	-4.7% (inactive)	-0.395 (inactive)	2.4e-05 (inactive)	0.0066 (inactive)	inactive	-10.4% (inactive)
COC(=O)CN(c1cc(OC)ccc1OC)S(=O)(=O)c1ccc(OC)c(OC)c1	365	-5% (inactive)	-37.1% (inactive)	130%	-0.822	0.297	-0.958	-2.59% (inactive)	-0.417 (inactive)	-0.000193 (inactive)	0.00438 (inactive)	inactive	-0.193% (inactive)
O=C1[C@@H]2[C@H](C(=O)N1O)[C@H]1C=C[C@@H]2C1	468	-1% (inactive)	-174% (inactive)	209%	-1.39	1.02	0.777	1.04% (inactive)	-0.392 (inactive)	-1.7e-05 (inactive)	0.00509 (inactive)	inactive	2.48% (inactive)
COc1ccc(C(CC(=O)N2CCOCC2)C(C)C)cc1 (stereo not drawn)	486	10.6% (inactive)	-31.9% (inactive)	97.9%	-1.63	1.26	-0.603	-5.26% (inactive)	-0.476 (inactive)	-7e-06 (inactive)	0.00515 (inactive)	inactive	19.8% (inactive)
COc1ccc(-n2c(=O)c3c4c(sc3n3c(C)nnc23)CC(C)CC4)cc1 (stereo not drawn)	617	3.9% (inactive)	15.9% (inactive)	162%	-1.05	0.383	-0.315	-0.608% (inactive)	-0.324 (inactive)	8.8e-06 (inactive)	0.00514 (inactive)	inactive	53.4% (active)
CCOC(=O)CC1=C(C(=O)OCC)C(c2cc(OC)c(OC)cc2OC)C(C#N)=C(N)O1 (stereo not drawn)	433	-10% (inactive)	-66.1% (inactive)	106%	1.93	-1.51	-0.137	-8.27% (inactive)	-0.345 (inactive)	6.8e-06 (inactive)	0.00515 (inactive)	inactive	15.6% (inactive)
CCOC(=O)c1ccc(N2CC(O)=C(c3nc4ccccc4c(=O)[nH]3)C2=N)cc1	623	-11.3% (inactive)	45.3% (inactive)	186%	-1.54	0.558	1.53	-13.3% (inactive)	-0.208 (inactive)	-1.8e-05 (inactive)	0.00503 (inactive)	inactive	2.42% (inactive)
Nc1c(C(=O)NCC2CCCO2)c2nc3ccccc3nc2n1/N=C/c1ccncc1 (stereo not drawn)	470	-2.9% (inactive)	-109% (inactive)	110%	1.93	-0.485	0.517	22.8% (inactive)	-0.507 (inactive)	-3.7e-05 (inactive)	0.00723 (inactive)	inactive	-25.5% (inactive)
COc1ccc2c(c1OC)C(=O)N1c3ccccc3C(=O)N(c3ccccc3)C21 (stereo not drawn)	475	-9.6% (inactive)	-84.9% (inactive)	169%	0.407	-0.0149	-0.273	2.46% (inactive)	-0.319 (inactive)	-5.5e-06 (inactive)	0.00449 (inactive)	inactive	3.79% (inactive)
CC(C)Cc1nc(NCCN2CCOCC2)c(C#N)c2c1COC(C)(C)C2	572	2.6% (inactive)	-114% (inactive)	192%	-1.39	1.03	0.72	-6.86% (inactive)	-0.302 (inactive)	2.3e-05 (inactive)	0.00502 (inactive)	inactive	4.53% (inactive)
COc1cccc(C2=CC(c3ccccc3)n3ncnc3N2)c1 (stereo not drawn)	565	3.2% (inactive)	36.2% (inactive)	163%	-0.222	-0.0591	0.0878	-8.76% (inactive)	-0.0434 (active)	-2e-07 (inactive)	0.00478 (inactive)	inactive	10.9% (inactive)
O=S(=O)(c1ccc(Cl)cc1)N1CCC(N2CCCCCC2)CC1	450	-23.8% (inactive)	-135% (inactive)	160%	-0.279	-1.42	0.26	11% (inactive)	-0.321 (inactive)	6.3e-06 (inactive)	0.0047 (inactive)	inactive	121% (active)
Cc1c(/C(O)=C2/C(=O)C(=O)N(CCCN3CCOCC3)C2c2ccncc2)cnn1-c1ccccc1 (stereo not drawn)	518	8.4% (inactive)	-181% (inactive)	149%	0.69	0.756	-0.189	8.76% (inactive)	-0.552 (inactive)	-1.5e-05 (inactive)	0.00511 (inactive)	inactive	15.5% (inactive)
O=C(O)CC(C(=O)OCC1CCCO1)N1CCOCC1 (stereo not drawn)	526	-5.8% (inactive)	-141% (inactive)	145%	0.582	-0.928	-1.26	10.5% (inactive)	-0.518 (inactive)	-4.1e-05 (inactive)	0.00538 (inactive)	inactive	-1.05% (inactive)
CS(=O)(=O)CCC(C(=O)n1nnc2ccccc21)N1C(=O)c2ccccc2C1=O (stereo not drawn)	342	-6.4% (inactive)	-46.5% (inactive)	134%	0.823	-0.696	-1.53	3.42% (inactive)	-0.419 (inactive)	-5.5e-05 (inactive)	0.00572 (inactive)	inactive	26% (inactive)
CC(=O)OC12CC3CC(C1)C(=NO)C(C3)C2	541	-10.2% (inactive)	-145% (inactive)	127%	1.34	-0.992	-0.795	33.7% (inactive)	-0.512 (inactive)	-2.1e-05 (inactive)	0.00472 (inactive)	inactive	39.2% (inactive)
CCOc1ccc(-c2nnc3sc(COc4ccccc4)nn23)cc1	502	-11.7% (inactive)	-288% (inactive)	155%	-0.358	-0.85	1.78	-15% (inactive)	-0.405 (inactive)	-0.000151 (inactive)	0.00528 (inactive)	inactive	53.8% (active)
Cc1ccc2[nH]c3c(c2c1)CN(C(=O)CN1CCN(c2ccccn2)CC1)CC3	563	-9% (inactive)	-69.3% (inactive)	144%	-1.22	-0.583	-0.448	4.72% (inactive)	-0.453 (inactive)	-0.000143 (inactive)	0.00579 (inactive)	inactive	10.4% (inactive)
CCOC(=O)c1c(SC)nc(SC)c2c1CCC2	648	-8.1% (inactive)	-63.6% (inactive)	182%	0.267	0.0457	1.4	-5.62% (inactive)	-0.394 (inactive)	-4.6e-05 (inactive)	0.00956 (inactive)	inactive	-10% (inactive)
CCOC(=O)c1[nH]c2ccc(OC)cc2c1NC(=O)CCN1CCN(Cc2ccccc2)CC1	541	-11.2% (inactive)	-92.4% (inactive)	165%	1.87	1.32	-0.24	1.12% (inactive)	-0.173 (inactive)	-2.9e-05 (inactive)	0.00459 (inactive)	inactive	16.3% (inactive)
CN1CCN(CCCCC(=O)c2ccccc2)CC1	600	-9.1% (inactive)	14.9% (inactive)	183%	0.5	-1.07	-0.798	-6.06% (inactive)	-0.397 (inactive)	1.3e-06 (inactive)	0.00562 (inactive)	inactive	68.4% (active)
CC1CN(c2oc(-c3cccs3)nc2C#N)CC(C)O1 (stereo not drawn)	437	-13.6% (inactive)	-188% (inactive)	178%	-0.465	0.306	0.34	0.671% (inactive)	-0.0506 (inactive)	4e-07 (inactive)	0.00683 (inactive)	inactive	5.74% (inactive)
CC1(C)Cc2c(sc(NC(=O)c3ccc(Br)o3)c2C#N)CO1	406	-17.8% (inactive)	-330% (inactive)	140%	0.838	-0.788	-0.494	7.48% (inactive)	-0.371 (inactive)	-1.6e-05 (inactive)	0.00697 (inactive)	inactive	8.5% (inactive)
CCN(CC)CCNC(=O)c1c(C)oc2cc(Br)c(OC)cc12	496	-8.7% (inactive)	-70.3% (inactive)	112%	2.28	0.845	-0.848	15.8% (inactive)	-0.55 (inactive)	-3.1e-05 (inactive)	0.0063 (inactive)	inactive	-1.94% (inactive)
